Assay outcomes from PubChem.
Autophagy HCS – autophagy modulation, high-content screen; AID 463193; MEF GFP-LC3 puncta imaging; test concentration mostly 10 µM; hit rate 0.98% among 190,000; calls only at 10 µM (by protocol);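 active = percentage of spot-positive cells more than 3 SD above its plate mean, without a fluorescence outlier flag or 80% toxicity; inconclusive = no clear call, values can overlap the other calls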
Furin inh – inhibitors of human furin | P09958 | purified furin, fluorogenic substrate cleavage | inhibition, % at 20 µM or 30 µM | hit rate 0.061% among 220,000 | AID 463115; in the data active = inhibition above about 25%
Target sequence (P09958 108-714 limits assumed): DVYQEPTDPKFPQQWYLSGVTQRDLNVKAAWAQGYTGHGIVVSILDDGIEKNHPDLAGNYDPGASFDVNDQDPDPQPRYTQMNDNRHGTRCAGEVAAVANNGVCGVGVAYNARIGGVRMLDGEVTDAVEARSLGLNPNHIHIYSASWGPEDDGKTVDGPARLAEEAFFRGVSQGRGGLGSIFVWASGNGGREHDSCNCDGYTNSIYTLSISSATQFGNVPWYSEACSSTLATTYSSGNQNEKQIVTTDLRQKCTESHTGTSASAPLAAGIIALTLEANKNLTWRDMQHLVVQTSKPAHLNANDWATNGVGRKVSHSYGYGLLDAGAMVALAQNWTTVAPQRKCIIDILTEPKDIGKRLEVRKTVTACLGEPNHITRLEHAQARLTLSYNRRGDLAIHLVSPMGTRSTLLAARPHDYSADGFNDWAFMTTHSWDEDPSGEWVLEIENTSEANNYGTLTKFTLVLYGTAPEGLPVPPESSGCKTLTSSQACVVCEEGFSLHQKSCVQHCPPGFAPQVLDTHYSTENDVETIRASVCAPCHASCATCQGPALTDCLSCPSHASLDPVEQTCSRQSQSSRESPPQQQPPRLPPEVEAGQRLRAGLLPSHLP
L929 necroptosis – blocks zVAD induced death of L929 cells | L929 zVAD necroptosis rescue, ATP luminescence, 24 h; with zVAD 60 µM | hit rate 0.38% among 220,000 | viability rescue, % at 10 µM | AID 1377;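 active = activation, scaled between plate controls, above about 75%, limit read from the data; inactive = activation under that limit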
TNF necrop inh – TNF-alpha cell death inhibition in Jurkat FADD-/- cells; activation (protection from cell death), % at 10 µM; hit rate 0.068% among 220,000; Jurkat FADD-/- TNF necroptosis rescue, ATP luminescence, 24 h; 0 = TNF only, 100 = no-TNF cells;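 active = activation, meaning protection from cell death, of at least 50% relative to plate controls; inactive = activation below 50%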;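 also: necroptosis triggered by 40 ng/mL TNF-alpha added together with compound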
Dynein cargo inh – dynein cargo transport inhibition | 3617.4 mouse cells, GR-EGFP nuclear translocation imaging; test concentration mostly 20 µM; stimulated with dexamethasone, 1 µM; active compounds read low | z-score, hits read low | hit rate 0.47% among 220,000;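 active = plate z-score of nuclear minus cytoplasmic receptor signal below a set negative limit, without overly bright fluorescence or cell loss, cut at about -3.5 in these data, passing the limit was not always enough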;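 also: z-score of nuclear minus cytoplasmic ring GR-EGFP intensity difference per well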
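Buffer or medium: tet-free medium with charcoal-stripped serum / Also added: dexamethasone agonist, 1.0 µM final, for 30 min / Timing: induction 48 h, compound 1 h, agonist 30 min / Measured by: high-content fluorescence imaging after fixation / Read-out: nuclear-to-cytoplasmic GR-EGFP distribution per well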
HSV replic up – HSV replication enhancement | HSV replication augmentation in cells, fold increase | maximum fold increase | hit rate 0.005% among 220,000 | AID 1956; in the data active = maximum fold increase above about 1.5; inconclusive = no clear call, values can overlap the other calls; tested in PC3 cells
Large screens that a line does not name were inactive. A selection: hits, their analogues and other compounds. The true share with any hit is near 1.8%.

O=C(Cc1csc(Nc2nc(=S)[nH]c3ccccc23)n1)NCCCN1CCN(c2ccccc2F)CC1	Autophagy HCS active
CCOC(=O)N1CCN(C(=O)CSc2nnc(-c3ccc(C)c(C)c3)o2)CC1	none
O=c1[nH]c2ccsc2c(=O)n1CCO	none (no result: Autophagy HCS)
COc1cccc(-c2nn(C)c3sc(C(=O)Nc4ccc5c(c4)OCCO5)cc23)c1	Autophagy HCS active
CCOc1ccccc1/C=N/NC(=O)CNC(=O)c1cccs1	none
CCCn1nnc(NC(=S)NC(=O)CC)n1	none
Cc1cc(/C=C2/C(=O)N(C)C(=S)N2C)ccc1N1CCCC1	Autophagy HCS active, HSV replic up inconclusive
COC(=O)c1sc(-c2cccs2)cc1NC(=O)/C=C/C(=O)O	none (no result: Autophagy HCS)
CSc1ccc(C2C(C#N)=C(N)Oc3c2ccc(=O)c2c(C)oc(C)c32)cc1 (stereo not given)	HSV replic up inconclusive
CC(=O)Nc1cccc(NC(=O)CSc2ccc(-c3cccnc3)nn2)c1	Autophagy HCS active
CCN1/C(=N\N)c2cccc3cccc1c23	Autophagy HCS active, HSV replic up inconclusive
c1cc(Nc2ncnc3sc4c(c23)CCC4)ccn1	none
CCOC(=O)c1nn(-c2cccc(OC)c2)c2nc(Nc3ccccc3)cc(=O)n12	Autophagy HCS active
Cn1cc(Br)c(C(=O)NC(=S)Nc2ccc(S(N)(=O)=O)cc2)n1	Autophagy HCS active
Cc1[nH]c2ccccc2c1C(=O)CCl	Autophagy HCS active
Cc1cccc(C2C3=C(Nc4[nH]n(-c5ccccc5)c(=O)c42)c2ccccc2C3=O)c1 (stereo not given)	Autophagy HCS active
COc1ccc(C2C(C(=O)Nc3ccc(OC)c(OC)c3)c3ccccc3C(=O)N2C)cc1 (stereo not given)	none
COc1ccc2c(C=O)cn(C)c2c1	Autophagy HCS active
O=C(Cn1ncc2c3ccccc3n(Cc3ccccc3)c2c1=O)NCc1ccco1	none (no result: Autophagy HCS)
CCN(CC)c1ccc(N=Cc2ccccc2[N+](=O)[O-])cc1	none
NC(=O)Nc1ccc(Cl)cc1	none (no result: Autophagy HCS)
CCOC(=O)N1CCN(/C=C(\C#N)c2nc3ccccc3s2)CC1	Autophagy HCS active
Cc1c(C(=O)Oc2ccc(-c3cnc4ccccc4n3)cc2)cccc1[N+](=O)[O-]	L929 necroptosis 81
CCCNCC1C(Oc2ccc(Cl)cc2Cl)C(=O)N1c1cccc(C)c1C (stereo not given)	Autophagy HCS active
Cc1cc(/C=C2\NC(=S)N(C)C2=O)ccc1N1CCCC1	Autophagy HCS active, HSV replic up inconclusive
COC(=O)C1=C(C)N(C)C(=S)NC1c1ccc(OC)cc1OC (stereo not given)	none
Oc1ccccc1CN1CCCN(Cc2ccccc2O)C1	Autophagy HCS active
COC(=O)[C@H](Cc1ccccc1)NC(=O)O[C@H]1C(=O)c2ccc(OC)cc2O[C@@H]1c1ccc2c(c1)OCO2	none
COC(=O)c1ccc2nc(C)c(C)nc2c1	none
O=C(Cc1c[nH]c2ccccc12)N1CCc2ccccc21	Furin inh 35
CCOC(=O)c1ccc(NC(=S)N(CCCN2CCN(CC)CC2)Cc2ccco2)cc1	Autophagy HCS active
O=C(NCCc1ccccc1)C(=O)c1c(-c2ccccc2)[nH]c2ccccc12	none
O=C(Nc1cc(C(F)(F)F)cc(C(F)(F)F)c1)Nc1cnn(-c2ccc([N+](=O)[O-])cc2)c1C(F)(F)F	none (no result: Autophagy HCS)
CC(=O)OCC12COC3c4ccccc4OC(C)(CC1C)C3C2C (stereo not given)	none
NS(=O)(=O)c1cc(C(=O)OCC(=O)Nc2ccc(N3CCCCC3)cc2)ccc1Cl	none (no result: Autophagy HCS)
CC1(C)Cc2nc3sc4c(SCC(=O)NCc5ccccc5)ncnc4c3cc2CO1	Autophagy HCS active
CC1(C)CC[C@]2(C(=O)O)CC[C@]3(C)C(=CC[C@@H]4[C@@]5(C)CC[C@H](O)C(C)(C)[C@@H]5CC[C@]43C)[C@@H]2C1	none (no result: Autophagy HCS)
CC(Sc1nnc(-c2cccnc2)n1-c1ccccc1F)C(=O)N1CCCc2ccccc21 (stereo not given)	none
COc1ccc(CSCC(=O)N/N=C/c2ccccc2O)cc1	Autophagy HCS active
CNC(=O)C1CC(=O)N(CCCc2ccccc2)C(=Nc2ccccc2)S1 (stereo not given)	none
Cc1ccc(-n2nnnc2SCn2nnc3ccccc3c2=O)cc1	none
CC(=O)c1ccc(N2CCN(C(=O)c3ccc4c(Cl)c5c(nc4c3)CCCC5)CC2)cc1	Dynein cargo inh -3.6
COC(=O)c1ccc2c(c1)C(C)(C)C(/C=C/c1ccc(OC)c(OC)c1OC)=[N+]2C	Autophagy HCS active
CC1(C)c2[nH]c3ccccc3c2C[C@@H]2C(=O)N(Cc3ccco3)C(=O)N21	none (no result: Autophagy HCS, Furin inh, L929 necroptosis, TNF necrop inh, Dynein cargo inh)
N/C(Cc1ccccc1)=N\OC(=O)c1cccc2ccccc12	none
COc1cc(C#N)ccc1OCC(=O)Nc1cccc(S(=O)(=O)N2CCCC2)c1	none
O=C(CSc1ccccc1)N/N=C/c1ccccc1O	none
O=C(O)Cn1cc(/C=C/[N+](=O)[O-])c2ccccc21	none
CC(C)c1ccc(NC(=O)c2ccc(NS(C)(=O)=O)cc2)cc1	Autophagy HCS active
Cc1ccc(-c2cc(C(F)F)n3ncc(C(=O)Nc4c(C)nn(Cc5c(Cl)cccc5Cl)c4C)c3n2)cc1	Autophagy HCS active
CC1=C(C)C(=O)NC(Nc2nc(C)c3cc(C)cc(C)c3n2)N1 (stereo not given)	Autophagy HCS active (no result: HSV replic up)
COc1ccc(NC(=O)CN(c2cc(C)cc(C)c2)S(=O)(=O)c2c(C)noc2C)cc1	Autophagy HCS active
OCCC1CN(Cc2nc3ccccc3s2)CCN1C1CCCC1 (stereo not given)	none
CCOc1cc(-c2cc(-c3ccc(C)cc3)nc(N)c2C#N)ccc1O	Autophagy HCS active
C=CCc1ccc(OCCOCCNCCCC)c(OC)c1	Autophagy HCS active
O=C(NC1CCN(C(=O)N2c3ccccc3Sc3ccccc32)CC1)c1ccco1	Autophagy HCS active
CCOc1ccccc1C1CC(=O)NC(SCC(=O)Nc2nccs2)=C1C#N (stereo not given)	L929 necroptosis 93.0, TNF necrop inh 82.1
COc1ccc2c(c1)c1nc3ccccc3nc1n2Cc1ccc(OC(C)C)c(OC)c1	Autophagy HCS active
O=C(Nc1cccc(Cl)c1)Nc1nnc(CC2=CCCCC2)s1	none
